Measurements collected from several papers.
Protocols differ between the studies behind these lines.
KIT T670I/V559D: Mast/stem cell growth factor receptor Kit (KIT, Homo sapiens, UniProt P10721, T670I/V559D)
KIT V559D: Mast/stem cell growth factor receptor Kit (KIT, Homo sapiens, UniProt P10721, V559D)
KIT autoinhibited: Mast/stem cell growth factor receptor Kit, autoinhibited (KIT, Homo sapiens, UniProt P10721)
KIT D816V: Mast/stem cell growth factor receptor Kit (KIT, Homo sapiens, UniProt P10721, D816V)
KIT D816H: Mast/stem cell growth factor receptor Kit (KIT, Homo sapiens, UniProt P10721, D816H)

CN(C)c1nccc(-c2cnn3ncccc23)n1 — remaining binding (KIT T670I/V559D; binding; 1 µM): 100%
CC(=O)N1CCC(c2ccc(C(=O)NC(=N)N)cc2C(F)(F)F)CC1 — remaining binding (KIT T670I/V559D; cell-free assay, competition with immobilised ligand; 1 µM): 100%
CN(C)c1ncc(F)c(-c2cnn3ncccc23)n1 — remaining binding (KIT V559D; binding; 1 µM): 91%
C[C@@H](c1ccc(-n2cnc3c(N)ncnc32)cc1)N1CCc2nn(C)c(Cc3ccccc3)c2C1=O — remaining binding (KIT V559D; binding, competition with immobilised ligand; 0.1 µM): 32%
O=C(NCCCN1CCOCC1)c1ccc(Nc2ncc(Cl)c(-c3ccc(Cl)s3)n2)cc1 — remaining binding (KIT autoinhibited; binding, competition with immobilised ligand; 1 µM): 31%
c1cncc(-c2cccc(Nc3nccc(NC4CCCCC4)n3)c2)c1 — remaining binding (KIT T670I/V559D; binding, competition with immobilised ligand; 10 µM): 29%
O=C(Nc1cccnn1)N1CCC(=Cc2cccc(Oc3ccc(C(F)(F)F)cn3)c2)CC1 — remaining binding (Mast/stem cell growth factor receptor Kit (KIT, Homo sapiens, UniProt P10721, A829P); cell-free assay, competition with immobilised ligand; 1 µM): 96%
CN(C)c1nccc(-c2cnc3ncccn23)n1 — remaining binding (KIT D816V; binding; 1 µM): 100%
Cc1c(NC(=O)c2cc(C(N)=O)nc3cc(F)ccc23)c(C(F)(F)F)nn1Cc1ccc(C(C)(C)C)cc1 — remaining binding (KIT D816H; cell-free assay, competition with immobilised ligand; 1 µM): 100%
COc1cnc(Nc2cccc(S(N)(=O)=O)c2)nc1N1CCN(c2ccccc2)CC1 — remaining binding (KIT D816H; binding, competition with immobilised ligand; 1 µM): 66%
COc1ccc2c(O[C@@H]3C[C@H]4C(=O)N[C@]5(C(=O)O)CC5/C=C\CCCCC[C@H](NC(=O)OC5CCCC5)C(=O)N4C3)cc(-c3csc(NC(=O)C(C)C)n3)nc2c1C (stereo partly drawn) — remaining binding (Mast/stem cell growth factor receptor Kit (KIT, Homo sapiens, UniProt P10721, V559D/V654A); cell-free assay, competition with immobilised ligand; 1 µM): 74%
COc1ncc2cc3ccccc3nc2c1C#N — remaining binding (Mast/stem cell growth factor receptor Kit (KIT, Homo sapiens, UniProt P10721, L576P); cell-free assay, competition with immobilised ligand; 5 µM): 100%
N[C@@H]1CCN(c2nccc(-c3cnn4ncccc34)n2)C1 — remaining binding (Mast/stem cell growth factor receptor Kit (KIT, Homo sapiens, UniProt P10721); binding; 1 µM): 95%
C[C@@H]1CN(c2cc(-c3n[nH]c4ccc(OC5(C)CC5)cc34)ncn2)C[C@H](C)O1 — remaining binding (KIT autoinhibited; cell-free assay, competition with immobilised ligand; 0.1 µM): 70%
C[C@@H]1CCN(c2nccc(-c3cnn4ncccc34)n2)C1 — remaining binding (KIT T670I/V559D; binding; 1 µM): 100%
C[C@@H]1CN(c2cc(-c3nn(C)c4ccc(OC5(C)CC5)cc34)ncn2)C[C@H](C)O1 — remaining binding (KIT autoinhibited; cell-free assay, competition with immobilised ligand; 1 µM): 97%
O=C(NCC1CCOCC1)c1n[nH]cc1NC(=O)c1c(F)cccc1F — remaining binding (KIT autoinhibited; binding, competition with immobilised ligand; 1 µM): 100%
O=C(c1ccc(Nc2nccc(-c3cc4ccccc4s3)n2)cc1)N1CCC(N2CCCC2)CC1 — remaining binding (KIT T670I/V559D; binding, competition with immobilised ligand; 1 µM): 24%
CN(CCCC(F)(F)F)c1nccc(-c2cnn3ncccc23)n1 — remaining binding (KIT autoinhibited; binding; 1 µM): 100%
CN1CCN(c2ccc(Nc3nccc(-c4cccc([N+](=O)[O-])c4)n3)cc2C(F)(F)F)CC1 — remaining binding (KIT T670I/V559D; binding; 10 µM): 0.15%
Cc1cc(NC(=O)c2cccc(S(F)(F)(F)(F)F)c2)cc(-n2ccn3nc(-c4cccnc4)cc23)c1 — remaining binding (KIT autoinhibited; cell-free assay, competition with immobilised ligand; 1 µM): 70.3%
C=CC(=O)N1CCC(C(=O)NCC(=O)N2CCN(c3nc(-c4cnc(N)nc4C(F)F)nc(N4CCOCC4)n3)CC2)CC1 — remaining binding (KIT V559D; binding, competition with immobilised ligand; 1 µM): 78%
O=C(NCCCN1CCOCC1)c1ccc(Nc2nccc(-c3cc4ccccc4s3)n2)cc1 — remaining binding (KIT D816H; binding, competition with immobilised ligand; 1 µM): 20%
COc1cnc(Nc2cccc(S(N)(=O)=O)c2)nc1N1CCN(c2ccccc2)C(=O)C1 — remaining binding (KIT D816V; binding, competition with immobilised ligand; 1 µM): 90%
